Reference: ChEMBL document CHEMBL2016446, “Trivalent ultrashort lipopeptides are potent pH dependent antifungal agents” (J Med Chem, 2012)
Converted amounts (≈) assume the structure as drawn. The source made the active and inactive calls. No cut-off for these calls is given here.

Legend:
[1] = tested on: Aspergillus fumigatus; assay: Induction of membrane depolarization in Aspergillus fumigatus at 1.56 to 100 uM at pH 5.5 by DiSC3(5)-based fluorescence assay; format: functional, organism-based
Outline: (§1)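 A. fumigatus was pregrown 20 h at 35 °C from 2 × 10^3 CFU/mL in RPMI/MOPS (pH 7.4 or 5.5). Cells were loaded with DiSC3(5) at 0.2 μM final in sodium phosphate buffer (pH 5.5 or 7.5) for 15 min. Peptides were added at 1.56–100 μM final, and fluorescence (ex 640/em 660 nm) was read after 1 h.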

[2] = tested on: Escherichia coli; assay: Antibacterial activity against Escherichia coli ATCC D21 after 18 to 20 hrs at pH 7.5; format: functional, organism-based
Outline: (§2)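 Broth microdilution in LB: bacterial suspension at 10^6 CFU/mL mixed 1:1 with serial 2-fold peptide dilutions, made from a 1 mg/mL aqueous stock. Strains were E. coli ATCC D21 and S. aureus ATCC 6538P. MIC was the lowest concentration with no growth after 18–20 h. Values are averages of duplicate experiments.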

[3] = tested on: Aspergillus fumigatus; assay: Induction of membrane damage in Aspergillus fumigatus at 1.56 to 100 uM at pH 5.5 by Sytox green-based fluorescence assay; format: functional, organism-based
Outline: (§3)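 A. fumigatus at 2 × 10^3 CFU/mL in RPMI/MOPS (pH 7.4 or 5.5) was grown 20 h at 35 °C. Sytox green was added at 0.2 μM final in sodium phosphate buffer (pH 5.5 or 7.5) for 15 min. Peptides were then added at 100–1.56 μM final. Fluorescence (ex 485/em 530 nm) was read after 1 h.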

[4] = tested on: Aspergillus fumigatus; assay: Induction of membrane depolarization in Aspergillus fumigatus at 1.56 to 100 uM at pH 7.5 by DiSC3(5)-based fluorescence assay; format: functional, organism-based; outline: as §1
[5] = tested on: Staphylococcus aureus; assay: Antibacterial activity against Staphylococcus aureus ATCC 6538P after 18 to 20 hrs at pH 5.5; format: functional, organism-based; outline: as §2
[6] = tested on: Aspergillus fumigatus; assay: Induction of membrane damage in Aspergillus fumigatus at 1.56 to 100 uM at pH 7.5 by Sytox green-based fluorescence assay; format: functional, organism-based; outline: as §3
[7] = tested on: Staphylococcus aureus; assay: Antibacterial activity against Staphylococcus aureus ATCC 6538P after 18 to 20 hrs at pH 7.5; format: functional, organism-based; outline: as §2
[8] = tested on: Escherichia coli; assay: Antibacterial activity against Escherichia coli ATCC D21 after 18 to 20 hrs at pH 5.5; format: functional, organism-based; outline: as §2
[9] = Stability of the compound at 1 ug/uL after 2 hrs by RP-HPLC analysis in presence of proteinase K; format: ADME
Outline: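 Peptide at 1 μg/μL in PBS (400 μL) mixed with 8 μL proteinase K solution (5 μg/μL; 2% DMSO final). Intact peptide quantified by RP-HPLC on a C4 column, 0.1% TFA water/acetonitrile, 10–90% B over 40 min. Measured against a peptide injection taken before enzyme addition. Melittin served as enzyme-activity control.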

[10] = tested on: Cryptococcus neoformans; assay: Antifungal activity against Cryptococcus neoformans ATCC MYA422 after 72 hrs at pH 5.5; format: functional; conditions: ATCC MYA422, 72 h
Outline: (§4)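 The method followed CLSI M38-A2 (Aspergillus) or M27-A3. Medium was RPMI 1640 with 0.165 M MOPS and L-glutamine, without NaHCO3, at pH 5.5 or 7.5. Inoculum of 2 × 10^3 CFU/mL was mixed 1:1 with serial 2-fold peptide dilutions. Incubation was at 35 °C: 48 h for A. fumigatus and C. albicans, 72 h for C. neoformans. MIC was read by eye as no growth. Values are averages of duplicates.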

[11] = tested on: Candida albicans; assay: Antifungal activity against Candida albicans ATCC 10231 after 48 hrs at pH 5.5; format: functional; conditions: ATCC 10231, 48 h; outline: as §4
[12] = tested on: Candida albicans; assay: Antifungal activity against Candida albicans ATCC 10231 after 48 hrs at pH 7.5; format: functional; conditions: ATCC 10231, 48 h; outline: as §4
[13] = tested on: Aspergillus fumigatus; assay: Antifungal activity against Aspergillus fumigatus ATCC 26430 after 48 hrs at pH 7.5; format: functional; conditions: ATCC 26430, 48 h; outline: as §4
[14] = tested on: Aspergillus fumigatus; assay: Antifungal activity against Aspergillus fumigatus ATCC 26430 after 48 hrs at pH 5.5; format: functional; conditions: ATCC 26430, 48 h; outline: as §4
[15] = tested on: Cryptococcus neoformans; assay: Antifungal activity against Cryptococcus neoformans ATCC MYA422 after 72 hrs at pH 7.5; format: functional; conditions: ATCC MYA422, 72 h; outline: as §4
[16] = Ratio of LC50 for mouse RAW264.7 cells to MIC for Aspergillus fumigatus ATCC 26430; format: functional
Outline: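 LC50: RAW264.7 macrophages in supplemented DMEM, 2 × 10^5 cells/well overnight, then peptide at 3.12–200 μM for 16 h. Viability read by XTT; LC50 from dose–response curves. MIC: CLSI M38-A2 broth microdilution, 2 × 10^3 CFU/mL A. fumigatus ATCC 26430 in RPMI 1640/0.165 M MOPS (pH 5.5 or 7.5). Serial 2-fold dilutions, 35 °C for 48 h, growth scored visually. In vitro values are means of duplicates.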

[17] = tested on: Aspergillus fumigatus; assay: Antifungal activity against Aspergillus fumigatus Af293 infected in immunocompromized ICR mouse assessed as reduction in fungal load in kidney at 4.5 mg/kg, at pH 5.5 it administered on day 1 and 4 measured after 5 days post infection (reference value: 20 to 5400 CFU); format: functional; conditions: route endotracheal
[18] = tested on: RAW264.7; assay: Cytotoxicity against mouse RAW264.7 cells at 200 uM after 16 hrs by XTT assay; format: cell-based; conditions: raw264.7, 16 h
Outline: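 RAW264.7 macrophages were grown in DMEM with 10% FBS, L-glutamine, pyruvate and nonessential amino acids at 37 °C, 5% CO2. Cells were seeded at 2 × 10^5 per well overnight, then exposed to peptides at 3.12–200 μM for 16 h. Medium was replaced with fresh medium plus XTT reagent. LC50 was taken from dose–viability curves.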

[19] = Toxicity in human RBC assessed as hemolytic activity at 125 uM at pH 7.5 after 60 mins by spectrophotometry; format: cell-based; conditions: erythrocyte, pH 7.5, 1 h
Outline: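 Human erythrocytes (4% final) were incubated with peptide in PBS for 60 min at 37 °C. Hemoglobin release was read as supernatant absorbance at 540 nm. PBS alone served as the 0% reference and 1% Triton as the 100% reference. Values are averages of duplicates.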

[20] = tested on: Aspergillus fumigatus; assay: Antifungal activity against Aspergillus fumigatus Af293 infected in immunocompromized ICR mouse assessed as reduction in fungal load in spleen at 4.5 mg/kg, at pH 5.5 it administered on day 1 and 4 measured after 5 days post infection (reference value: 10 to 140 CFU); format: functional; conditions: route endotracheal
[21] = tested on: Mus musculus; assay: Toxicity in immunocompromized ICR mouse assessed as visible signs of toxicity at 9 mg/kg, at pH 5.5 it administered on day 1, 4, 7 and 11 monitored for 28 days; format: organism-based; set-up: dose 9 mg/kg, route endotracheal; conditions: in vivo, inhaled_or_intranasal, pH 5.5, 9 mg/kg, 672 h
Outline: (§5)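 Six-week-old female ICR mice (n = 5) were immunosuppressed with cortisone acetate (150 mg/kg in PBS/0.1% Tween 80, s.c.) 4 days before the first dose, on that day, and 2 and 4 days after. Peptide in saline at pH 5.5 was given i.t. on days 1, 4, 7 and 11. Survival, weight, appearance and behaviour were followed for 28 days.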

[22] = tested on: Mus musculus; assay: Toxicity in immunocompromized ICR mouse assessed as weight loss at 9 mg/kg, at pH 5.5 it administered on day 1, 4, 7 and 11 monitored for 28 days; format: organism-based; set-up: dose 9 mg/kg, route endotracheal; conditions: in vivo, inhaled_or_intranasal, pH 5.5, 9 mg/kg, 672 h; outline: as §5
[23] = tested on: Aspergillus fumigatus; assay: Antifungal activity against Aspergillus fumigatus Af293 infected in immunocompromized ICR mouse assessed as reduction in fungal load in lung at 4.5 mg/kg, at pH 5.5 it administered on day 1 and 4 measured after 5 days post infection (reference value: 80 to 12920 CFU); format: functional; conditions: route endotracheal

SMILES	Activity [1]	Activity [3]	Activity [4]	Activity [6]	MIC [10]	MIC [11]	MIC [12]	MIC [13]	MIC [14]	MIC [15]	also measured
CCCCCCCCCCCCCC(=O)N[C@@H](Cc1c[nH]cn1)C(=O)N[C@@H](Cc1c[nH]cn1)C(=O)N1CCCN(C(=O)[C@H](Cc2c[nH]cn2)NC(=O)[C@H](Cc2c[nH]cn2)NC(=O)CCCCCCCCCCCCC)Cc2cc(cc(C(N)=O)c2)CN(C(=O)[C@H](Cc2c[nH]cn2)NC(=O)[C@H](Cc2c[nH]cn2)NC(=O)CCCCCCCCCCCCC)CCC1 [listing 1 of 2 here]	Active	inactive	Active	inactive							Activity [2]: inactive; Activity [5]: inactive; Activity [7]: inactive; Activity [8]: inactive
CC[C@H](C)[C@H](NC(=O)CN)C(=O)NCC(=O)N[C@@H](C)C(=O)N[C@H](C(=O)N[C@@H](CC(C)C)C(=O)N[C@@H](CCCCN)C(=O)N[C@H](C(=O)N[C@@H](CC(C)C)C(=O)N[C@H](C(=O)N[C@H](C(=O)NCC(=O)N[C@@H](CC(C)C)C(=O)N1CCC[C@H]1C(=O)N[C@@H](C)C(=O)N[C@@H](CC(C)C)C(=O)N[C@H](C(=O)N[C@@H](CO)C(=O)N[C@@H](Cc1c[nH]c2ccccc12)C(=O)N[C@H](C(=O)N[C@@H](CCCCN)C(=O)N[C@@H](CCCNC(=N)N)C(=O)N[C@@H](CCCCN)C(=O)N[C@@H](CCCNC(=N)N)C(=O)N[C@@H](CCC(N)=O)C(=O)N[C@@H](CCC(N)=O)C(N)=O)[C@@H](C)CC)[C@@H](C)CC)[C@@H](C)O)[C@@H](C)O)C(C)C)C(C)C [MELITTIN]	Active	Active	Active	Active							Stability ([9]; 2 h): Unstable
CCCCCCCCCCCCCCN[C@@H](Cc1cnc[nH]1)C(=O)N[C@@H](Cc1cnc[nH]1)C(=O)O	inactive	inactive	inactive	inactive	25 µM (≈ 12.2 µg/mL)	> 100 µM	> 100 µM	> 100 µM	50 µM (≈ 24.4 µg/mL)	> 100 µM	
CCCCCCCCCCCCCC(=O)N[C@@H](Cc1c[nH]cn1)C(=O)N[C@@H](Cc1c[nH]cn1)C(=O)N1CCCN(C(=O)[C@H](Cc2c[nH]cn2)NC(=O)[C@H](Cc2c[nH]cn2)NC(=O)CCCCCCCCCCCCC)Cc2cc(cc(C(N)=O)c2)CN(C(=O)[C@H](Cc2c[nH]cn2)NC(=O)[C@H](Cc2c[nH]cn2)NC(=O)CCCCCCCCCCCCC)CCC1 [listing 2 of 2 here]					3.12 µM (≈ 5.4 µg/mL)	> 100 µM	> 100 µM	> 100 µM	3.12 µM (≈ 5.4 µg/mL)	> 100 µM	Ratio [16]: 64; CFU [17]: 70; Activity [18]: Non-toxic; Activity [19]: Non-toxic; CFU [20]: 20; remaining at 2 h, 1 ug/uL ([9]; proteinase K, read-out: Stability): 80%; Activity [21]: Non-toxic; Activity [22]: Non-toxic; CFU [23]: 40
